Test results published in ChEMBL document CHEMBL4017515 (J Med Chem, 2017).

Assays:
[1] = Aqueous solubility of compound; type: physicochemical
[2] = tested on: Staphylococcus aureus LAC; assay: Inhibition of CrtN in Staphylococcus aureus USA300 LAC assessed as bacterial death by measuring survival rate measured after 6 hrs by serial dilution method (reference value: 12%)
Summary of the method: (§1)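 Overnight cultures in PBS (1×10^7 CFU/mL) mixed 1:9 with healthy-volunteer human whole blood (1×10^6 CFU/mL final). Held 6 h at 37 °C; surviving CFU counted by serial dilution plating on TSA/TSB.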

[3] = tested on: Staphylococcus aureus subsp. aureus MW2; assay: Inhibition of CrtN in Staphylococcus aureus USA400 MW2 assessed as bacterial death by measuring survival rate measured after 6 hrs by serial dilution method (reference value: 20.67%); summary of the method: as §1
[4] = tested on: Staphylococcus aureus LAC; assay: Inhibition of CrtN in Staphylococcus aureus USA300 LAC assessed as H2O2-induced bacterial death by measuring fold reduction in survival rate at 1 uM preincubated for 24 hrs followed by H2O2 addition measured after 30 mins by serial dilution method
Summary of the method: (§2)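 Strain grown in TSB at 37 °C for 24 h with or without 1 μM compound, or with NAC. Cells washed in PBS and set at 4×10^6 CFU per 250 μL. H2O2 added to 1.5% final, then incubated 30 min at 37 °C with shaking at 250 rpm. Reaction quenched with 1000 U/mL catalase; survivors counted by serial dilution CFU on TSA/TSB.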

[5] = tested on: Staphylococcus aureus subsp. aureus MW2; assay: Inhibition of CrtN in Staphylococcus aureus USA400 MW2 assessed as H2O2-induced bacterial death by measuring fold reduction in survival rate at 1 uM preincubated for 24 hrs followed by H2O2 addition measured after 30 mins by serial dilution method; summary of the method: as §2
[6] = Tmax in Sprague-Dawley rat at 5 mg/kg, iv after 24 hrs by LC/MS/MS analysis; type: ADME, organism-based; settings: in vivo
Summary of the method: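 Male SD rats (230-260 g), six in total across routes. Single intravenous dose of 5 mg/kg in 10% castor oil/water. Blood sampled at various time points over 24 h. Compound concentration in blood quantified by LC-MS/MS.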

[7] = Mean residence time (0 to t) in Sprague-Dawley rat at 5 mg/kg, iv after 24 hrs by LC/MS/MS analysis; type: ADME, organism-based; settings: in vivo
Summary of the method: (§3)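 Male SD rats (230-260 g), six in total; compound in 10% castor oil/water given once IV at 5 mg/kg or PO at 10 mg/kg. Blood sampled at various time points over 24 h, and drug concentration measured by LC-MS/MS.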

[8] = AUC (0 to infinity) in Sprague-Dawley rat at 10 mg/kg, po after 24 hrs by LC/MS/MS analysis; type: ADME, organism-based; set-up: dose 10 mg/kg, time infinity, route oral; settings: in vivo; summary of the method: as §3
Staphylococcus aureus [9] = assay: Growth inhibition of Staphylococcus aureus USA300 LAC at 0.2 mM measured after overnight incubation; settings: 200 µM
[10] = Mean residence time (0 to infinity) in Sprague-Dawley rat at 10 mg/kg, po after 24 hrs by LC/MS/MS analysis; type: ADME, organism-based; settings: in vivo; summary of the method: as §3
[11] = AUC (0 to t) in Sprague-Dawley rat at 10 mg/kg, po after 24 hrs by LC/MS/MS analysis; type: ADME, organism-based; set-up: dose 10 mg/kg, time < 24 hr, route oral; settings: in vivo; summary of the method: as §3
Staphylococcus aureus [12] = assay: Growth inhibition of Staphylococcus aureus Mu50 at 0.2 mM measured after overnight incubation; settings: 200 µM
[13] = Cmax in Sprague-Dawley rat at 5 mg/kg, iv after 24 hrs by LC/MS/MS analysis; type: ADME, organism-based; set-up: dose 5 mg/kg, route intravenous; settings: in vivo; summary of the method: as §3
[14] = AUC (0 to infinity) in Sprague-Dawley rat at 5 mg/kg, iv after 24 hrs by LC/MS/MS analysis; type: ADME, organism-based; set-up: dose 5 mg/kg, time infinity, route intravenous; settings: in vivo; summary of the method: as §3
[15] = Half life in Sprague-Dawley rat at 5 mg/kg, iv after 24 hrs by LC/MS/MS analysis; type: ADME, organism-based; settings: in vivo; summary of the method: as §3
Staphylococcus aureus [16] = assay: Growth inhibition of Staphylococcus aureus Newman at 0.2 mM measured after overnight incubation; settings: 200 µM
[17] = Half life in Sprague-Dawley rat at 10 mg/kg, po after 24 hrs by LC/MS/MS analysis; type: ADME, organism-based; settings: in vivo; summary of the method: as §3
[18] = Mean residence time (0 to infinity) in Sprague-Dawley rat at 5 mg/kg, iv after 24 hrs by LC/MS/MS analysis; type: ADME, organism-based; settings: in vivo; summary of the method: as §3
[19] = Tmax in Sprague-Dawley rat at 10 mg/kg, po after 24 hrs by LC/MS/MS analysis; type: ADME, organism-based; settings: in vivo
Summary of the method: (§4)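 Male SD rats (230-260 g), six in total across routes. Compound dissolved in 10% castor oil/water, given orally at 10 mg/kg, with an IV arm at 5 mg/kg for comparison. Blood sampled at various time points over 24 h. Blood concentrations measured by LC-MS/MS.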

[20] = Cmax in Sprague-Dawley rat at 10 mg/kg, po after 24 hrs by LC/MS/MS analysis; type: ADME, organism-based; set-up: dose 10 mg/kg, route oral; settings: in vivo; summary of the method: as §3
[21] = AUC (0 to t) in Sprague-Dawley rat at 5 mg/kg, iv after 24 hrs by LC/MS/MS analysis; type: ADME, organism-based; set-up: dose 5 mg/kg, time < 24 hr, route intravenous; settings: in vivo; summary of the method: as §3
[22] = Oral bioavailability in Sprague-Dawley rat at 10 mg/kg after 24 hrs by LC/MS/MS analysis; type: ADME, organism-based; settings: in vivo; summary of the method: as §4
Staphylococcus aureus [23] = assay: Growth inhibition of Staphylococcus aureus USA400 MW2 at 0.2 mM measured after overnight incubation; settings: 200 µM
[24] = Mean residence time (0 to t) in Sprague-Dawley rat at 10 mg/kg, po after 24 hrs by LC/MS/MS analysis; type: ADME, organism-based; settings: in vivo; summary of the method: as §3
[25] = tested on: Staphylococcus aureus subsp. aureus MW2; assay: Inhibition of CrtN in Staphylococcus aureus USA400 MW2 assessed as H2O2-induced bacterial death by measuring survival rate at 1 uM preincubated for 24 hrs followed by H2O2 addition measured after 30 mins by serial dilution method (reference value: 26.3%)
[26] = tested on: Staphylococcus aureus LAC; assay: Inhibition of CrtN in Staphylococcus aureus USA300 LAC assessed as H2O2-induced bacterial death by measuring survival rate at 1 uM preincubated for 24 hrs followed by H2O2 addition measured after 30 mins by serial dilution method (reference value: 24%)

SMILES | solubility [1] | other results
COc1ccc(/C=C/CN(C)Cc2ccc3c(c2)CCCC3)cc1.Cl | 900 µg/mL | –
CC(O)C(=O)O.CN(C/C=C/C=C/c1ccc(-c2ccccc2)cc1)Cc1ccc2c(c1)OCCC2 | 6500 µg/mL | –
Br.CN(C/C=C/C=C/c1ccc(-c2ccccc2)cc1)Cc1ccc2c(c1)OCCC2 | 2800 µg/mL | –
CN(C/C=C/C=C/c1ccc(-c2ccccc2)cc1)Cc1ccc2c(c1)OCCC2.O=C(O)CC(O)(CC(=O)O)C(=O)O | 1600 µg/mL | –
CN(C/C=C/c1ccc(C(F)(F)F)cc1)Cc1ccc2c(c1)CCCCC2.Cl | 2600 µg/mL | –
CCOc1ccc(/C=C/CN(C)Cc2ccc3c(c2)CCO3)cc1.Cl | 11600 µg/mL | –
CN(C/C=C/C=C/c1ccc(-c2ccccc2)cc1)Cc1ccc2c(c1)OCCC2.O=C(O)/C=C\C(=O)O | 1300 µg/mL | –
CN(C/C=C/c1ccc(Cl)cc1)Cc1ccc2c(c1)CCCCC2.Cl | 1200 µg/mL | –
CN(C/C=C/c1ccc(C(F)(F)F)cc1)Cc1ccc2c(c1)OCCC2.Cl | 13200 µg/mL | –
CN(C/C=C/C=C/c1ccc(-c2ccccc2)cc1)Cc1ccc2c(c1)OCCC2.O=C(O)CCC(=O)O | 2300 µg/mL | –
CC(=O)O.CN(C/C=C/C=C/c1ccc(-c2ccccc2)cc1)Cc1ccc2c(c1)OCCC2 | 4100 µg/mL | –
CN(C/C=C/c1ccc(-c2ccccc2)cc1)Cc1ccc2c(c1)CCO2.O=C(O)C(F)(F)F | 1500 µg/mL | –
CN(C/C=C/c1ccc(-c2ccccc2)cc1)Cc1ccc2c(c1)CCO2.O=P(O)(O)O | 16200 µg/mL | –
CCOc1ccc(/C=C/CN(C)Cc2ccc3c(c2)OCCC3)cc1.Cl | 10200 µg/mL | –
CN(C/C=C/c1ccc(Br)cc1)Cc1ccc2c(c1)CCCC2.Cl | 2000 µg/mL | –
CN(C/C=C/c1ccc(-c2ccccc2)cc1)Cc1ccc2c(c1)CCO2 | – | Survival [2]: 0.12%; Survival [3]: 0.2%; fold change (FC) [4]: 10; fold change (FC) [5]: 10
CN(C/C=C/c1ccc(Cl)cc1)Cc1ccc2c(c1)OCCC2.Cl | 11500 µg/mL | –
COc1ccc(/C=C/CN(C)Cc2ccc3c(c2)CCCCC3)cc1.Cl | 1400 to 4100 µg/mL | –
CN(C/C=C/c1ccc(-c2ccccc2)cc1)Cc1ccc2c(c1)CCO2.Cl | 4400 µg/mL | Tmax [6]: 4.98 min; MRT last at 24 h [7]: 54 min; AUC(0-inf) [8]: 177 ng·h/mL; growth inhibition (GI) (Staphylococcus aureus [9]): Non-Toxic; MRT inf [10]: 3.28 h; AUC(0-t) at 24 h [11]: 156 ng·h/mL; growth inhibition (GI) (Staphylococcus aureus [12]): Non-Toxic; Cmax [13]: 2040 ng/mL; AUC(0-inf) [14]: 1360 ng·h/mL; half-life [15]: 136 min; growth inhibition (GI) (Staphylococcus aureus [16]): Non-Toxic; half-life [17]: 102 min; MRT inf [18]: 1.13 h; Tmax [19]: 2 h; Cmax [20]: 41.8 ng/mL; AUC(0-t) at 24 h [21]: 1330 ng·h/mL; bioavailability [22]: 6.5%; growth inhibition (GI) (Staphylococcus aureus [23]): Non-Toxic; MRT last at 24 h [24]: 2.61 h
Br.CN(C/C=C/c1ccc(-c2ccccc2)cc1)Cc1ccc2c(c1)CCO2 | 2200 µg/mL | –
CN(C/C=C/c1ccc(-c2ccccc2)cc1)Cc1ccc2c(c1)CCO2.O=S(=O)(O)O | 1800 µg/mL | –

SMILES | solubility [1] | other results
CC(O)C(=O)O.CN(C/C=C/c1ccc(-c2ccccc2)cc1)Cc1ccc2c(c1)CCO2 | 6200 µg/mL | –
CN(C/C=C/c1ccc(-c2ccccc2)cc1)Cc1ccc2c(c1)CCO2.O=C(O)CC(O)(CC(=O)O)C(=O)O | 2300 µg/mL | –
CN(C/C=C/c1ccc(Br)cc1)Cc1ccc2c(c1)CCCCC2.Cl | 600 µg/mL | –
CN(C/C=C/C=C/c1ccc(-c2ccccc2)cc1)Cc1ccc2c(c1)OCCC2.O=C(O)C(F)(F)F | 1700 µg/mL | –
CN(C/C=C/C=C/c1ccc(-c2ccccc2)cc1)Cc1ccc2c(c1)OCCC2.O=C(O)C(O)C(O)C(=O)O | 4600 µg/mL | –
CN(C/C=C/c1ccc(C(F)(F)F)cc1F)Cc1ccc2c(c1)CCO2.Cl | 16300 µg/mL | –
CN(C/C=C/c1ccc(C(F)(F)F)cc1F)Cc1ccc2c(c1)OCCC2.Cl | 15200 µg/mL | –
CN(C/C=C/C=C/c1ccc(-c2ccccc2)cc1)Cc1ccc2c(c1)OCCC2.O=S(=O)(O)O | 1100 µg/mL | –
CN(C/C=C/c1ccc(-c2ccccc2)cc1)Cc1ccc2c(c1)CCO2.O=C(O)CCC(=O)O | 3300 µg/mL | –
CN(C/C=C/c1ccc(C(F)(F)F)cc1)Cc1ccc2c(c1)CCO2.Cl | 14600 µg/mL | –
CN(C/C=C/C=C/c1ccc(-c2ccccc2)cc1)Cc1ccc2c(c1)OCCC2.Cl | 3800 µg/mL | growth inhibition (GI) (Staphylococcus aureus [9]): Non-Toxic; growth inhibition (GI) (Staphylococcus aureus [12]): Non-Toxic; growth inhibition (GI) (Staphylococcus aureus [16]): Non-Toxic; growth inhibition (GI) (Staphylococcus aureus [23]): Non-Toxic
CN(C/C=C/c1ccc(-c2ccccc2)cc1)Cc1ccc2c(c1)CCO2.O=C(O)/C=C\C(=O)O | 1200 µg/mL | –
CN(C/C=C/c1ccc(Cl)cc1)Cc1ccc2c(c1)CCCC2.Cl | 1900 µg/mL | –
CN(C/C=C/C=C/c1ccc(-c2ccccc2)cc1)Cc1ccc2c(c1)OCCC2.O=P(O)(O)O | 12900 µg/mL | –
CC(=O)O.CN(C/C=C/c1ccc(-c2ccccc2)cc1)Cc1ccc2c(c1)CCO2 | 4700 µg/mL | –
CN(C/C=C/c1ccc(C(F)(F)F)cc1)Cc1ccc2c(c1)CCCC2.Cl | 700 µg/mL | –
CC(=O)N[C@@H](CS)C(=O)O | – | Survival [25]: 57%; Survival [26]: 54.7%
CN(C/C=C/c1ccc(C(F)F)cc1)Cc1ccc2c(c1)OCCC2.Cl | 16300 µg/mL | –
CN(C/C=C/c1ccc(-c2ccccc2)cc1)Cc1ccc2c(c1)CCO2.O=C(O)C(O)C(O)C(=O)O | 5700 µg/mL | –
CN(C/C=C/C=C/c1ccc(-c2ccccc2)cc1)Cc1ccc2c(c1)OCCC2 | – | Survival [2]: 0.23%; Survival [3]: 0.53%; fold change (FC) [4]: 10; fold change (FC) [5]: 10
